Source: ChEMBL document CHEMBL1781959, “Synthesis and in vitro antitumor activity of substituted quinazoline and quinoxaline derivatives: search for anticancer agent” (Eur J Med Chem, 2011)

What was measured:
CCRF-CEM = experiment: Growth inhibition of human CCRF-CEM cells after 48 hrs by SRB assay; type: functional
Method in brief: (§1)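 NCI 60-panel five-dose assay at 0.01, 0.1, 1, 10 and 100 μM. Cells in RPMI 1640 with 5% FBS and 2 mM L-glutamine, preincubated 24 h, with time-zero plates TCA-fixed. Drug exposure 48 h at 37 °C. Read by SRB staining at 515 nm. GI50 is the concentration where [(Ti−Tz)/(C−Tz)]×100 = 50, taken from log concentration versus % growth curves.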

K562 = experiment: Growth inhibition of human K562 cells after 48 hrs by SRB assay; type: functional; details: K562, 48 h; method in brief: as §1
MOLT-4 [1] = experiment: Growth inhibition of human MOLT4 cells after 48 hrs by SRB assay; type: functional; details: MOLT-4, 48 h; method in brief: as §1
[2] = Growth inhibition of human […] cells after 48 hrs by SRB assay; type: functional; method in brief: as §1
SR = experiment: Growth inhibition of human SR cells after 48 hrs by SRB assay; type: functional
Method in brief: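 Leukemia suspension line in the NCI-60 screen, grown in RPMI 1640 with 5% FBS and 2 mM L-glutamine and preincubated for 24 h. Exposure was either a single 10^-5 M dose or five doses from 0.01 to 100 μM, for 48 h at 37 °C. Settled cells were fixed with 80% TCA (16% final), stained with SRB, and read at 515 nm. GI50 was derived from % growth against time-zero and untreated controls.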

NCI-H522 [3] = experiment: Growth inhibition of human NCI-H522 cells after 48 hrs by SRB assay; type: functional; details: NCI-H522, 48 h; method in brief: as §1
HCC 2998 = experiment: Growth inhibition of human HCC2998 cells after 48 hrs by SRB assay; type: functional; details: HCC 2998, 48 h; method in brief: as §1
HCT-116 = experiment: Growth inhibition of human HCT116 cells after 48 hrs by SRB assay; type: functional; details: HCT-116, 48 h; method in brief: as §1
SW-620 = experiment: Growth inhibition of human SW620 cells after 48 hrs by SRB assay; type: functional; details: SW-620, 48 h
Method in brief: (§2)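 NCI-60 panel cells grown in RPMI 1640 with 5% FBS and 2 mM L-glutamine, then seeded at 5000–40,000 cells/well by doubling time and preincubated for 24 h. Compound in DMSO was tested either at 10^-5 M alone or at 0.01–100 μM in five doses, for 48 h at 37 °C. Cells were fixed with cold TCA (10% final), stained with SRB, and read at 515 nm. GI50 was taken from % growth relative to time-zero and control wells.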

LOX IMVI = experiment: Growth inhibition of human LOXIMVI cells after 48 hrs by SRB assay; type: functional; method in brief: as §1
SK-MEL-28 = experiment: Growth inhibition of human SK-MEL-28 cells after 48 hrs by SRB assay; type: functional; details: SK-MEL-28, 48 h; method in brief: as §2
SK-MEL-5 = experiment: Growth inhibition of human SK-MEL-5 cells after 48 hrs by SRB assay; type: functional; details: SK-MEL-5, 48 h; method in brief: as §2
UACC-257 = experiment: Growth inhibition of human UACC257 cells after 48 hrs by SRB assay; type: functional; details: UACC-257, 48 h; method in brief: as §2
IGROV-1 [4] = experiment: Growth inhibition of human IGROV1 cells after 48 hrs by SRB assay; type: functional; details: IGROV-1, 48 h; method in brief: as §1
OVCAR-4 = experiment: Growth inhibition of human OVCAR4 cells after 48 hrs by SRB assay; type: functional; details: OVCAR-4, 48 h; method in brief: as §1
SN12C [5] = experiment: Growth inhibition of human SN12C cells after 48 hrs by SRB assay; type: functional; method in brief: as §2
PC-3 = experiment: Growth inhibition of human PC3 cells after 48 hrs by SRB assay; type: functional; details: PC-3, 48 h; method in brief: as §1
MCF7 = experiment: Growth inhibition of human MCF7 cells after 48 hrs by SRB assay; type: functional; details: MCF7, 48 h; method in brief: as §1
NCI-H322M = experiment: Cytotoxicity against human NCI-H322M cells after 48 hrs by SRB assay; type: cell-based
Method in brief: (§3)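 NCI-60 five-dose screen in RPMI 1640 with 5% FBS and 2 mM L-glutamine; 5000–40,000 cells/well, 24 h pre-incubation. DMSO stocks diluted to 0.01, 0.1, 1, 10 and 100 μM final; 48 h at 37 °C, 5% CO2. Fixed with TCA (10% final adherent, 16% suspension), stained with 0.4% SRB, A515. GI50, TGI and LC50 taken from time-zero, control and test absorbances.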

NCI-H23 = experiment: Cytotoxicity against human NCI-H23 cells after 48 hrs by SRB assay; type: cell-based; details: nci-h23, 48 h; method in brief: as §3
A549 = experiment: Cytotoxicity against human A549 cells after 48 hrs by SRB assay; type: cell-based; details: a549, 48 h; method in brief: as §3
MOLT-4 [6] = experiment: Cytotoxicity against human MOLT4 cells after 48 hrs by SRB assay; type: cell-based; details: molt-4, 48 h; method in brief: as §3
HL-60(TB) = experiment: Cytotoxicity against human HL-60(TB) cells after 48 hrs by SRB assay; type: cell-based; method in brief: as §3
[7] = Cytotoxicity against human […] cells after 48 hrs by SRB assay; type: cell-based; method in brief: as §3
NCI-H460 = experiment: Cytotoxicity against human NCI-H460 cells after 48 hrs by SRB assay; type: cell-based; details: nci-h460, 48 h; method in brief: as §3
NCI-H522 [8] = experiment: Cytotoxicity against human NCI-H522 cells after 48 hrs by SRB assay; type: cell-based; details: nci-h522, 48 h; method in brief: as §3
COLO 205 = experiment: Cytotoxicity against human COLO205 cells after 48 hrs by SRB assay; type: cell-based; details: colo 205, 48 h; method in brief: as §3
SNB-19 = experiment: Cytotoxicity against human SNB19 cells after 48 hrs by SRB assay; type: cell-based; details: snb-19, 48 h
Method in brief: (§4)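 NCI-60 five-dose screen. Cells grown in RPMI 1640 with 5% FBS and 2 mM L-glutamine and pre-incubated 24 h; a time-zero plate is TCA-fixed. Drug added at 0.01, 0.1, 1, 10 and 100 µM (DMSO stock) for 48 h at 37 °C, 5% CO2. Fixed with cold TCA (10% final for adherent, 16% for suspension cells), stained with 0.4% SRB, A515. GI50, TGI and LC50 taken from dose-response curves.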

Malme-3M = experiment: Cytotoxicity against human MALME-3M cells after 48 hrs by SRB assay; type: cell-based; method in brief: as §3
IGROV-1 [9] = experiment: Cytotoxicity against human IGROV1 cells after 48 hrs by SRB assay; type: cell-based; details: igrov-1, 48 h; method in brief: as §3
RXF 393 = experiment: Cytotoxicity against human RXF393 cells after 48 hrs by SRB assay; type: cell-based; details: rxf 393, 48 h; method in brief: as §3
SN12C [10] = experiment: Cytotoxicity against human SN12C cells after 48 hrs by SRB assay; type: cell-based; method in brief: as §3
T47D = experiment: Cytotoxicity against human T47D cells after 48 hrs by SRB assay; type: cell-based; method in brief: as §4

## O=c1c2ccccc2nc(-c2ccco2)n1/N=C/c1ccccc1Cl
CCRF-CEM
  GI50: 11.8 µM
  TGI: > 100 µM
K562
  GI50: > 100 µM
  TGI: > 100 µM
MOLT-4 [1]
  GI50: > 100 µM
  TGI: > 100 µM
[2]
  GI50: > 100 µM
  TGI: > 100 µM
SR
  GI50: > 100 µM
  TGI: > 100 µM
NCI-H522 [3]
  GI50: 2.14 µM
  TGI: 6.45 µM
HCC 2998
  GI50: 5.68 µM
  TGI: > 100 µM
HCT-116
  GI50: 3.32 µM
  TGI: 23.6 µM
SW-620
  GI50: 4.68 µM
  TGI: 12.7 µM
LOX IMVI
  GI50: 4.54 µM
  TGI: > 100 µM
SK-MEL-28
  GI50: 4.45 µM
  TGI: 18.6 µM
SK-MEL-5
  GI50: 5.56 µM
  TGI: 31.8 µM
UACC-257
  GI50: 8.34 µM
  TGI: > 100 µM
IGROV-1 [4]
  GI50: 6.12 µM
  TGI: > 100 µM
OVCAR-4
  GI50: 1.82 µM
  TGI: 6.48 µM
SN12C [5]
  GI50: 4.89 µM
  TGI: > 100 µM
PC-3
  GI50: 8.23 µM
  TGI: > 100 µM
MCF7
  GI50: 5.29 µM
  TGI: > 100 µM
NCI-H322M
  LC50: > 100 µM
NCI-H23
  LC50: > 100 µM
A549
  LC50: > 100 µM
MOLT-4 [6]
  LC50: > 100 µM
HL-60(TB)
  LC50: > 100 µM
[7]
  LC50: > 100 µM
NCI-H460
  LC50: > 100 µM
NCI-H522 [8]
  LC50: 82.9 µM
COLO 205
  LC50: > 100 µM
SNB-19
  LC50: > 100 µM
Malme-3M
  LC50: > 100 µM
IGROV-1 [9]
  LC50: > 100 µM
RXF 393
  LC50: > 100 µM
SN12C [10]
  LC50: > 100 µM
T47D
  LC50: > 100 µM
